Published values pooled from the literature.
BTK: Tyrosine-protein kinase BTK (BTK, Homo sapiens, UniProt Q06187)

`Cc1ccc(C(=O)Nc2ccc(CN3CCN(C)CC3)c(C(F)(F)F)c2)cc1C#Cc1cnc2cccnn12` gave a remaining activity of 54% (Mitogen-activated protein kinase kinase kinase 19 (MAP3K19, Homo sapiens, UniProt Q56UN5); enzyme activity, inhibitor; 23.5 nM).
`COc1cc(Nc2cnc(C#N)c(O[C@H](C)CN(C)C)n2)ncc1-c1cnn(C)c1` gave a remaining activity of 95% (Serine/threonine-protein kinase tousled-like 1 (TLK1, Homo sapiens, UniProt Q9UKI8); enzyme activity, inhibitor, radiometric; 1 µM).
With `COc1cccc(OC)c1-c1cc(C(=O)N[C@@H](CC(C)C)C(=O)O)nn1-c1ccnc2cc(Cl)ccc12` the Emax was 63% (Neurotensin receptor type 1 (NTSR1, Homo sapiens, UniProt P30989); calcium signal, agonist; CHO).
With `COc1ccc(F)cc1C(=O)NCc1ccc(-c2nn([C@@H](C)C(F)(F)F)c(N)c2C(N)=O)cc1` the koff was 7.9e-05 s⁻¹ (BTK; binding, SPR).
`CC(C)(C=C(C#N)C(=O)N1CCC[C@H]1Cn1nc(-c2ccc(Oc3ccccc3)cc2F)c2c(N)ncnc21)N1CCOCC1` gave a kinact/KI of 400000 M⁻¹ s⁻¹ (BTK; enzyme activity, inhibitor).
For `Nc1ncnc2occ(-c3ccc(NC(=O)Nc4cc(C(F)(F)F)ccc4F)cc3)c12`, the remaining signal was 0.3% (Cyclin-dependent kinase 11A (CDK11A, Homo sapiens, UniProt Q9UQ88); cell-free assay; 20 µM).
`C=CC(=O)N1CCC[C@@H]1Cn1nc(-c2ccc(Oc3ccccc3)cc2F)c2c(N)ncnc21` has a KI (inactivation) of 1.8 nM (BTK; enzyme activity, inhibitor).
`CC(C)C[C@H](NC(=O)[C@H](CC(C)C)NC(=O)CNC(=O)[C@H](C)NC(=O)[C@H](C)NC(=O)[C@H](CCCNC(=N)N)NC(=O)CNC(=O)CCCCNC(=O)CCCCNC(=O)CCCCNC(=O)[C@H](CCCCN)NC(=O)[C@H](Cc1ccc(O)cc1)NC(=O)CCc1c[nH]c2ccccc12)C(N)=O` gave an Emax of 94% (Neuropeptides B/W receptor type 1 (NPBWR1, Homo sapiens, UniProt P48145); cAMP, agonist, TR-FRET).
